From ChEMBL document CHEMBL1629500, “Synthesis and anticonvulsant activity of N-3-arylamide substituted 5,5-cyclopropanespirohydantoin derivatives” (Eur J Med Chem, 2010)
Active and inactive are the calls of the source.

Legend:
Mus musculus [1] = experiment: Anticonvulsant activity in ip dosed mouse assessed as inhibition of maximum electric shock-induced hind limb tonic extension after 4 hrs; format: functional; conditions: Hindlimb; for minimal effective dose: read-out: MED
Summary of the method: (§1)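 Male Kunming mice received the compound ip as a suspension in 0.5% methylcellulose at 30, 100 and 300 mg/kg, one to four mice per dose. At 0.5 h and 4.0 h, a 60-Hz, 50-mA current was given through corneal electrodes for 0.25 s. Absence of hindlimb tonic extension counted as protection. The minimal dose protecting half or more of the mice was recorded.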

Mus musculus [2] = experiment: Neurotoxicity against ip dosed mouse by rotarod test after 0.5 hrs; format: toxicity, organism-based; conditions: in vivo
Summary of the method: (§2)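 Mice were trained on a 1-in. knurled rod turning at 6 rpm, then given 30, 100 or 300 mg/kg ip as a suspension in 0.5% methylcellulose. They were tested at 0.5 h and 4.0 h. Neurotoxicity meant failure to keep balance on the rod for at least 1 min in each of four trials. The minimal dose affecting half or more of the mice was recorded.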

Mus musculus [3] = experiment: Anticonvulsant activity in ip dosed mouse assessed as inhibition of PTZ-induced clonic seizure after 0.5 hrs; format: functional; conditions: for minimal effective dose: read-out: MED
Summary of the method: (§3)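 Male Kunming mice were dosed ip with the compound suspended in 0.5% methylcellulose at 30, 100 and 300 mg/kg, one to four mice per dose. Pentylenetetrazole in 0.9% saline was given subcutaneously at 0.5 h and 4.0 h. Protection meant no threshold seizure, i.e. no single clonic spasm episode lasting at least 5 s. The minimal dose active in half or more of the mice was recorded.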

Mus musculus [4] = experiment: Anticonvulsant activity in ip dosed mouse assessed as inhibition of PTZ-induced clonic seizure after 4 hrs; format: functional; conditions: for minimal effective dose: read-out: MED; summary of the method: as §3
Mus musculus [5] = experiment: Neurotoxicity against ip dosed mouse by rotarod test after 4 hrs; format: toxicity, organism-based; conditions: in vivo; summary of the method: as §2
Mus musculus [6] = experiment: Anticonvulsant activity in ip dosed mouse assessed as inhibition of maximum electric shock-induced hind limb tonic extension after 0.5 hrs; format: functional; conditions: Hindlimb; for minimal effective dose: read-out: MED; summary of the method: as §1
Mus musculus [7] = experiment: Anticonvulsant activity in ip dosed mouse assessed as inhibition of maximum electric shock-induced hind limb tonic extension; format: functional; conditions: Hindlimb
Mus musculus [8] = experiment: Anticonvulsant activity in ip dosed mouse assessed as inhibition of PTZ-induced clonic seizure; format: functional
Summary of the method: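 Male Kunming mice (20 ± 2.0 g) were used. Test drug was given ip to groups of 10 mice over a range of doses until at least three points fell between 10% and 90% seizure protection or minimal neurotoxicity. […] Neurotoxicity was scored on the rotorod 30 min after dosing. PI = TD50/ED50.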

[9] = Toxicity against ip dosed mouse; format: organism-based; conditions: in vivo
Mus musculus [10] = experiment: Protective index, ratio of TD50 for mouse to ED50 for inhibition of subcutaneous pentylenetetrazole-induced seizure in mouse; format: functional
Mus musculus [11] = organism: Mus musculus; experiment: Protective index, ratio of TD50 for mouse to ED50 for inhibition of maximal electroshock-induced seizure in mouse; format: functional

Compound	Activity (Mus musculus [1])	Activity (Mus musculus [2])	Activity (Mus musculus [3])	Activity (Mus musculus [4])	MED (Mus musculus [5]) [mg/kg]	minimal effective dose (Mus musculus [6]) [mg/kg]	minimal effective dose (Mus musculus [3]) [mg/kg]	minimal effective dose (Mus musculus [4]) [mg/kg]	Activity (Mus musculus [5])	Activity (Mus musculus [6])	minimal effective dose (Mus musculus [1]) [mg/kg]	MED (Mus musculus [2]) [mg/kg]	ED50 (Mus musculus [7]) [mg/kg]	ED50 (Mus musculus [8]) [mg/kg]	TD50 [9] [mg/kg]	Ratio (Mus musculus [10])	Ratio (Mus musculus [11])
CC1(C)CC12NC(=O)N(NC(=O)c1ccccc1F)C2=O (stereo not drawn)	inactive	Not Active	inactive	inactive	300	100											
CCC1(C)CC(=O)NC1=O (stereo not drawn) [ETHOSUXIMIDE]	inactive	Not Active					100	300	Not Active	inactive							
CC1(C)CC12NC(=O)N(NC(=O)c1cccs1)C2=O (stereo not drawn)			inactive	inactive	300					inactive	300	100					
Cc1ccc(C(=O)NN2C(=O)NC3(CC3(C)C)C2=O)cc1 (stereo not drawn)	inactive	Not Active	inactive		300	100		300									
CC1(C)CC12NC(=O)N(NC(=O)c1ccc([N+](=O)[O-])cc1)C2=O (stereo not drawn)		Not Active		inactive		300	300		Not Active		300						
CC1(C)CC12NC(=O)N(NC(=O)c1ccccc1Cl)C2=O (stereo not drawn)	inactive	Not Active		inactive	300	300	300										
NC(=O)N1c2ccccc2C=Cc2ccccc21 [CARBAMAZEPINE]													8.8	> 100			
CC1(C)CC12NC(=O)N(NC(=O)c1ccc(F)cc1)C2=O (stereo not drawn)		Not Active		inactive	300	100	300				300						
COc1cc(C(=O)NN2C(=O)NC3(CC3(C)C)C2=O)cc(OC)c1OC (stereo not drawn)	inactive		inactive	inactive	300	300						100					
CC1(C)CC12NC(=O)N(NC(=O)c1ccncc1)C2=O (stereo not drawn)			inactive	inactive	300					inactive	300	100					
COc1ccc(C(=O)NN2C(=O)NC3(CC3(C)C)C2=O)cc1OC (stereo not drawn)		Not Active	inactive		300	300		300			300						
CC(C)(C)c1ccc(C(=O)NN2C(=O)NC3(CC3(C)C)C2=O)cc1 (stereo not drawn)		Not Active		inactive		30	100		Not Active		100		25.3	208	382	1.8	15.5
COc1ccc(C(=O)NN2C(=O)NC3(CC3(C)C)C2=O)cc1 (stereo not drawn)	inactive	Not Active	inactive	inactive	300	100											
CC1(C)CC12NC(=O)N(NC(=O)c1ccco1)C2=O (stereo not drawn)			inactive	inactive	300					inactive	300	100					
CC1(C)CC12NC(=O)N(NC(=O)c1ccc(Cl)cc1)C2=O (stereo not drawn)		Not Active		inactive		100	300		Not Active		300						
O=C1NC(=O)C(c2ccccc2)(c2ccccc2)N1 [PHENYTOIN]			inactive	inactive	100	30					30	100		> 300			
CC1(C)CC12NC(=O)N(N1C(=O)c3ccccc3C1=O)C2=O (stereo not drawn)		Not Active				30	300	300	Not Active		100		13.7	137	387	2.8	17.8
CN(C)c1ccc(C(=O)NN2C(=O)NC3(CC3(C)C)C2=O)cc1 (stereo not drawn)		Not Active		inactive		300	100		Not Active		300						
CCC1(c2ccccc2)C(=O)NC(=O)NC1=O [PHENOBARBITAL]													21.8	13.2			
CC1(C)CC12NC(=O)N(NC(=O)c1ccc(Br)cc1)C2=O (stereo not drawn)			inactive		300	300		300			300	300					
CC1(C)CC12NC(=O)N(NC(=O)c1cccnc1)C2=O (stereo not drawn)			inactive	inactive	300					inactive	300	100					
CCCC(CCC)C(=O)[O-].[Na+] [VALPROATE SODIUM]														149			
Cc1cccc(C(=O)NN2C(=O)NC3(CC3(C)C)C2=O)c1 (stereo not drawn)	inactive	Not Active	inactive	inactive		100			Not Active								
CC1(C)CC12NC(=O)N(NC(=O)c1ccc(C(F)(F)F)cc1)C2=O (stereo not drawn)		Not Active				30	300	300	Not Active		30		9.2	62.1	422	6.7	45.8
CC1(C)CC12NC(=O)N(NC(=O)c1ccccc1)C2=O (stereo not drawn)	inactive			inactive		300	300		Not Active			300					
